Data from ChEMBL document CHEMBL3576847, “Discovery of 1-(3,3-dimethylbutyl)-3-(2-fluoro-4-methyl-5-(7-methyl-2-(methylamino)pyrido[2,3-d]pyrimidin-6-yl)phenyl)urea (LY3009120) as a pan-RAF inhibitor with minimal paradoxical activation and activity against BRAF or RAS mutant tumor cells” (J Med Chem, 2015).
≈ marks a conversion by molar mass, not a printed value.

What was measured:
[1] = biological target: Dual specificity mitogen-activated protein kinase kinase; MEK1/2 (Homo sapiens, UniProt P36507+Q02750); experiment: Inhibition of MEK (unknown origin)
[2] = Half life in dog at 10 mg/kg, po administered as API capsule; assay type: ADME, organism-based, Canis lupus familiaris; conditions: in vivo
[3] = biological target: Tyrosine-protein kinase Fyn (Homo sapiens, UniProt P06241); experiment: Competitive binding affinity to FYN in human A375 cells after 15 mins in presence of ATP analogue; assay type: cell-based, A-375
Chain of Tyrosine-protein kinase Fyn (P06241 whole entry): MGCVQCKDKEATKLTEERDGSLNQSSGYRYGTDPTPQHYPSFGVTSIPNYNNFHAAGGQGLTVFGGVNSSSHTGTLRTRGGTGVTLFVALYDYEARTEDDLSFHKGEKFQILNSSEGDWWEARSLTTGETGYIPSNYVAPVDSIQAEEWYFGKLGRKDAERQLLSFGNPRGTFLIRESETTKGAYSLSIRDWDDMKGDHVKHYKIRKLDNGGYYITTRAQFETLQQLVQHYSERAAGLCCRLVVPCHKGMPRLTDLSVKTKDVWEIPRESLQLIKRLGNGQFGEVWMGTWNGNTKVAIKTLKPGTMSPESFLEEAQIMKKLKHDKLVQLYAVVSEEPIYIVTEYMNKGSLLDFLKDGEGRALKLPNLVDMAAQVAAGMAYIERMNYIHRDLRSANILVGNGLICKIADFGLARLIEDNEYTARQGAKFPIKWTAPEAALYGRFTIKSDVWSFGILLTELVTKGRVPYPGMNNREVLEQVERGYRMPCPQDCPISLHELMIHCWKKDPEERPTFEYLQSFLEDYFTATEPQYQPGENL
Outline: (§1)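 A375 whole-cell lysate incubated with compound for 15 min. Binding to over 170 kinases was measured by direct competition with an ATP analog (KiNativ platform). IC50 reported in nM.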

[4] = Solubility of the compound in simulated fed intestinal fluid; assay type: ADME
[5] = Half life in dog at 1 mg/kg, iv administered as 20% cyclodextrin solution; assay type: ADME, organism-based, Canis lupus familiaris; conditions: in vivo
Outline: (§2)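 Single 1 mg/kg iv dose given as a 20% cyclodextrin solution to rat, dog (male, fasted, crossover, n = 4) or monkey (male, fasted). Clearance, volume of distribution and half-life were calculated. Clearance is also expressed relative to species hepatic blood flow (Qh).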

Rhesus monkey = experiment: Clearance in monkey at 1 mg/kg, iv administered as suspension in 20% cyclodextrin relative to hepatic blood flow; assay type: ADME, organism-based, Macaca mulatta; conditions: in vivo
eIF-2-alpha kinase GCN2 = eIF-2-alpha kinase GCN2 (Homo sapiens, UniProt Q9P2K8); experiment: Competitive binding affinity to GCN2 in human A375 cells after 15 mins in presence of ATP analogue; assay type: cell-based, A-375; outline: as §1
Chain of eIF-2-alpha kinase GCN2 (Q9P2K8 whole entry): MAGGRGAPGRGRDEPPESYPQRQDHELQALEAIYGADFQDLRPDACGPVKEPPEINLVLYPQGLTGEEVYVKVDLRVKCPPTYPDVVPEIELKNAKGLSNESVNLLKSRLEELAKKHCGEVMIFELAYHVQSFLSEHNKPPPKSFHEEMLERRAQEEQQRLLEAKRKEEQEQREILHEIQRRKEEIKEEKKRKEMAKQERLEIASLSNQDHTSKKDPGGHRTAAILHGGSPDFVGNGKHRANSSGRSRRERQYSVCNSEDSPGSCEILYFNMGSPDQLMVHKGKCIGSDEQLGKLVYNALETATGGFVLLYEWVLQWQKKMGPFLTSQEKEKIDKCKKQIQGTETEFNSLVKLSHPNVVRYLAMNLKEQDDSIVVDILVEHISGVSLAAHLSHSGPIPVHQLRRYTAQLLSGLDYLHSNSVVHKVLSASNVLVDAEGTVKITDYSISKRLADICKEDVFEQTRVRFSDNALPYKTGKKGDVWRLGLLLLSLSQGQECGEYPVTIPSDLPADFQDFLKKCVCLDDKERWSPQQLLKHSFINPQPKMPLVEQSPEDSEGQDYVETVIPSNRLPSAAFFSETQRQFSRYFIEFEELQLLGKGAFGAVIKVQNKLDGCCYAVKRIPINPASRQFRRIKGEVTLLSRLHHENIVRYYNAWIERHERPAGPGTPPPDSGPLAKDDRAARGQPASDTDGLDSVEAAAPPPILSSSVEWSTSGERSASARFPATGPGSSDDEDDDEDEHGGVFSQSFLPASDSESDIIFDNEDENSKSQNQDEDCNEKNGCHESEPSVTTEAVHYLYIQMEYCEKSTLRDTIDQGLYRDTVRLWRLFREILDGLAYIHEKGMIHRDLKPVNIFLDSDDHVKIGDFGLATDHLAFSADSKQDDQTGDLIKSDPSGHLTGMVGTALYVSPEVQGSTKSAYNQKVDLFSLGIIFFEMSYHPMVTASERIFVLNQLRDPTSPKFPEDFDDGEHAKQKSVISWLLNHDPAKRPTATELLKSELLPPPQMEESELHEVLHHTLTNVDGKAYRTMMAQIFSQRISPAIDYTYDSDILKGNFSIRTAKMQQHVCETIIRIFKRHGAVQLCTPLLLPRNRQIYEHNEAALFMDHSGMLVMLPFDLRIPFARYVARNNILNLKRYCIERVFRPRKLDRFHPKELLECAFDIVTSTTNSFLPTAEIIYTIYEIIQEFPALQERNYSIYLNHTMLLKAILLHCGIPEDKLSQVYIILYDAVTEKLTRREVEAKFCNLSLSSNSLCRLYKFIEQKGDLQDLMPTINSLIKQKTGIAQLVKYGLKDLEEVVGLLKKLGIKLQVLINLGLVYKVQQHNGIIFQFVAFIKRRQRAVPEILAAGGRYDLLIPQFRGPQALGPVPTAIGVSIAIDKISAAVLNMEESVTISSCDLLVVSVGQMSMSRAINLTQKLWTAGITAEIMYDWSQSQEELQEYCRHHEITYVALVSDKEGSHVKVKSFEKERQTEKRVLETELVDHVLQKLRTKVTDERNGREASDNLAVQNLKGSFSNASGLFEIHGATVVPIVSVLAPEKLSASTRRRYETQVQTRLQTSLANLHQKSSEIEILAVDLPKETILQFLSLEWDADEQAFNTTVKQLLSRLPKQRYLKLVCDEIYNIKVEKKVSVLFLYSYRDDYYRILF

[6] = Oral bioavailability in Sprague-Dawley rat at 10 mg/kg administered as suspension in 1% HEC; assay type: ADME, organism-based; conditions: in vivo
[7] = Clearance in dog at 1 mg/kg, iv administered as 20% cyclodextrin solution; assay type: ADME, organism-based, Canis lupus familiaris; conditions: in vivo; outline: as §2
[8] = Cmax in monkey at 10 mg/kg, po administered as suspension in 20% cyclodextrin; assay type: ADME, organism-based, Macaca mulatta; parameters: dose 10 mg/kg, route oral; conditions: rhesus monkey, in vivo
Outline: (§3)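 Male, fasted monkeys given a 10 mg/kg oral formulation as part of an iv/po PK study. Plasma exposure and half-life were derived.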

[9] = AUC (0 to 24 hrs) in monkey at 10 mg/kg, po administered as suspension in 20% cyclodextrin; assay type: ADME, organism-based, Macaca mulatta; parameters: dose 10 mg/kg, time < 24 hr, route oral; conditions: rhesus monkey, in vivo; outline: as §3
[10] = Cmax in dog at 10 mg/kg, po administered as solid suspension; assay type: ADME, organism-based, Canis lupus familiaris; parameters: dose 10 mg/kg, route oral; conditions: in vivo
Rattus norvegicus = experiment: Clearance in Sprague-Dawley rat at 1 mg/kg, iv administered as suspension in 20% cyclodextrin relative to hepatic blood flow; assay type: ADME, organism-based; conditions: in vivo
[11] = Clearance in monkey at 1 mg/kg, iv administered as 20% cyclodextrin solution; assay type: ADME, organism-based, Macaca mulatta; conditions: rhesus monkey, in vivo; outline: as §2
[12] = Oral bioavailability in Sprague-Dawley rat at 10 mg/kg administered as suspension in 20% cyclodextrin; assay type: ADME, organism-based; conditions: in vivo
[13] = Half life in Sprague-Dawley rat at 10 mg/kg, po administered as suspension in 20% cyclodextrin; assay type: ADME, organism-based; conditions: in vivo

`CNc1ncc2cc(-c3cc(NC(=O)NCCC(C)(C)C)c(F)cc3C)c(C)nc2n1` [LY-3009120] gave an IC50 [1] greater than 20000 nM, a half-life [2] of 7.6 h and an IC50 [3] of 91 nM. It also gave a solubility [4] of 2 µg/mL (≈ 4.71 µM), a half-life [5] of 1.8 h and a CL (Rhesus monkey) of 30%. The IC50 (eIF-2-alpha kinase GCN2) was 450 nM, the bioavailability [6] was 3.6% and the clearance [7] was 14.6 mL/min/kg. It also gave a Cmax [8] of 492 ng/mL, an AUC(0-t) at 24 h [9] of 1260 ng·h/mL and a Cmax [10] of 511 ng/mL. It also gave a CL (Rattus norvegicus) of 30%, a clearance [11] of 25.9 mL/min/kg and a bioavailability [12] of 31.7%. The half-life [13] was 2.7 h.
